The source made the active and inactive calls. The calls are words filed in the database; no cut-off is given here.
Assays:
[1] = target: T1, Hepatocyte growth factor receptor (Homo sapiens, UniProt P08581); assay: Inhibition of MET kinase
Method in brief: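 Cell-free MET kinase activity assay run over a range of inhibitor concentrations; IC50 taken as the concentration giving 50% inhibition of kinase activity; data as mean ± SD, n = 3.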

[2] = target: T1, Hepatocyte growth factor receptor; assay: Inhibition of hepatocyte growth factor-induced MET phosphorylation in human HCT116 cells at 5 uM after 30 mins by immunoblot; format: cell-based
Method in brief: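 Whole-cell lysates immunoblotted for phospho-MET and total MET, with β-actin as loading control; densitometry with phospho-MET normalized to total MET.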

[3] = target: T1, Hepatocyte growth factor receptor; assay: Inhibition of MET kinase by Dixon plot analysis
Method in brief: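 MET kinase activity measured at several inhibitor concentrations; Dixon plot (1/V versus [I]) and Cornish-Bowden plot ([S]/V versus [I]) used to assign inhibition type; Ki derived by linear regression of the Dixon plot.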

[4] = test system: Homo sapiens; assay: Plasma concentration in po dosed human; format: ADME, organism-based; conditions: in vivo
[5] = test system: Mus musculus; assay: Plasma concentration in po dosed mouse; format: ADME, organism-based; conditions: in vivo

T1 sequence (P08581 whole entry): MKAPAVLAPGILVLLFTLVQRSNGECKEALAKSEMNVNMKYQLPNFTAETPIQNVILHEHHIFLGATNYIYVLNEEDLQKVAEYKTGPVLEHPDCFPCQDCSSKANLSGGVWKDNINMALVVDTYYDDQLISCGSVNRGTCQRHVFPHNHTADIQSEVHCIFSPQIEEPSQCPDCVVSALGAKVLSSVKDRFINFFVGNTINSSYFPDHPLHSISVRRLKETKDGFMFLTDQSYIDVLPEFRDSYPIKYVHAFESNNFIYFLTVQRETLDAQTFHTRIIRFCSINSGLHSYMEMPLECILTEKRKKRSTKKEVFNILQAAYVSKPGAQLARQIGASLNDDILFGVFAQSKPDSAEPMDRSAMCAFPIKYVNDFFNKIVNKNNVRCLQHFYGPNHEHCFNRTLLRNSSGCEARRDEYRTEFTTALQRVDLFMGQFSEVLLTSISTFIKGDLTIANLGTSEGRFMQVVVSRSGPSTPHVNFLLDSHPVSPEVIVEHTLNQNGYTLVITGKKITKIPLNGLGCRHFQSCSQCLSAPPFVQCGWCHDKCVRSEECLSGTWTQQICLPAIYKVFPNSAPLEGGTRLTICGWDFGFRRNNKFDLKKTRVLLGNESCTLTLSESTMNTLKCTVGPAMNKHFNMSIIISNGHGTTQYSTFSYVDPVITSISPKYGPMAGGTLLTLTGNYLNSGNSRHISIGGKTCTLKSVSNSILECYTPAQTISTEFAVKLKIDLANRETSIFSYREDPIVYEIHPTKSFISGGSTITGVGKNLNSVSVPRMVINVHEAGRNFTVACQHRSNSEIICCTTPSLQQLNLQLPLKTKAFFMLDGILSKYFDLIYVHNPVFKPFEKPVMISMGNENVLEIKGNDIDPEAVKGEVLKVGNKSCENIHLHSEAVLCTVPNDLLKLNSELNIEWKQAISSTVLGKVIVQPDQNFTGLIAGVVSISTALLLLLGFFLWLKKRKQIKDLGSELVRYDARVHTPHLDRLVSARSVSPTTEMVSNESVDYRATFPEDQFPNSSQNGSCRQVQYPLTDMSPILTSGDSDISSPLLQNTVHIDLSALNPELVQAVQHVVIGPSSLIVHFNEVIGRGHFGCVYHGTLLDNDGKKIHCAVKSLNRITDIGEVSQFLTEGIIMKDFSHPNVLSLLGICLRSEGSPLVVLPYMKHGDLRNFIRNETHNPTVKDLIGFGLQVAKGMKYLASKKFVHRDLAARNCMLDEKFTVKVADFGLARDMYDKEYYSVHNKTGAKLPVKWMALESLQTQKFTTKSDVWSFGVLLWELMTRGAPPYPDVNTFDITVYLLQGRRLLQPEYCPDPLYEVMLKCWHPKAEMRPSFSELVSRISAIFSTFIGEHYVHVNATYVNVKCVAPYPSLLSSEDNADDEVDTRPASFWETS

SMILES	inhibition [1]	inhibition [2]	IC50 [1] [µM]	other results
O=C(O)c1cc(O)c(O)c(O)c1	inactive	–	–	–
Oc1cc(O)c2c(c1)O[C@@H](c1ccc(O)c(O)c1)[C@H](O)C2	inactive	–	–	–
Oc1cc(O)c2c(c1)O[C@H](c1cc(O)c(O)c(O)c1)[C@H](O)C2	inactive	–	–	–
Oc1cc(O)c2c(c1)O[C@H](c1ccc(O)c(O)c1)[C@H](O)C2	inactive	–	–	–
O=C(O[C@@H]1Cc2c(O)cc(O)cc2O[C@@H]1c1ccc(O)c(O)c1)c1cc(O)c(O)c(O)c1 [EPICATECHIN GALLATE]	–	Active	10	–
O=C(O[C@@H]1Cc2c(O)cc(O)cc2O[C@@H]1c1cc(O)c(O)c(O)c1)c1cc(O)c(O)c(O)c1 [EPIGALOCATECHIN GALLATE]	–	Active	10	Ki [3]: 3.3 µM; concentration [4]: 7.5 µM; concentration [5]: 9 µM
O=C(O[C@@H]1Cc2c(O)cc(O)cc2O[C@H]1c1cc(O)c(O)c(O)c1)c1cc(O)c(O)c(O)c1 [GALLOCATECHIN GALLATE]	–	Active	10	–
